Inconclusive results are not listed.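 The calls were made as follows, unless noted: active = growth inhibition above 25% in both replicates, a cutoff set 3 SD above the mean; inconclusive = above 25% in only one replicate; inactive = the rest.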
Columns and labels:
[1] = S. cerevisiae growth inhibition in permissive medium (OD615), pilot counter-assay for S. cerevisiae lifespan shortening project, permissive growth control (AID 705); conditions: OD615, 24 h, at 10 µM, hits give high values
Method in brief: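 System – S. cerevisiae with engineered DeaD lifespan system · Buffer or medium – SC raffinose/galactose permissive medium · Schedule – cells pre-grown 4 h, then 24 h compound exposure, 30 °C humidified · Technique – culture turbidity as optical density at 615 nm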

[2] = S. cerevisiae growth inhibition in restrictive medium, OD615, pilot screen, restrictive growth control, yeast lifespan reduction project (AID 706;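 active = growth inhibition above a set limit, 3 SD over mean compound inhibition, in both replicates, cut at about 43% in these data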;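 also: modified DeaD lifespan yeast strain shifted to restrictive glucose medium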); conditions: OD615, 48 h, at 10 µM, hits give high values
Method in brief: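 Material: engineered S. cerevisiae DeaD strain / Medium: glucose-based CSMM-D restrictive medium / Compound: single dose of 10 µM compound final, 0.25% DMSO / Timing: 4 h pre-incubation, 48 h exposure at 30 °C / Technique: OD615 absorbance reading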

[3] = doxorubicin toxicity protection in MRP-1 cells – H69AR cells, CellTiter-Glo, duplicate, MRP-1 activator project, pilot screen (AID 807;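 active = viability increase at or above a cutoff of the median across tested compounds plus 3 SD, cut at about 8.5% in these data, passing the limit was not always enough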;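 also: compound pretreatment 18-22 h then 72 h combined with doxorubicin; 0% = doxorubicin alone and 100% = vehicle without doxorubicin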); conditions: H69AR viability with doxorubicin, CellTiter-Glo luminescence; at 10 µM; hits give high values
[4] = viability of HCT116 without oncogenic beta-catenin – human colon tumor cells, pilot screen (AID 823;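 active = cell viability at or below a set limit in both duplicate runs, the limit being the all-compound median minus 4 SD, cut at about 23% in these data, passing the limit was not always enough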;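 also: 0% = wells killed by 20 µM Hyamine and 100% = untreated DMSO cell wells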); conditions: HCT116 beta-catenin knockout viability, CellTiter-Glo, 60 h; at 10 µM; hits give low values
[5] = viability of PTEN-null HCT116 cells – cell-based, HCT116 clonal line, CellTiter-Glo, pilot screen (AID 824;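 active = viability at or below 27.92% in each of two runs, the all-compound median minus 4 SD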;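 also: 0% = 20 µM Hyamine control and 100% = vehicle cell control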); conditions: HCT116 PTEN-deleted viability, 60 h, at 10 µM, hits give low values
[6] = RAM pathway blockade in budding yeast – dse1pr::URA3 reporter, 5-FOA selection, pilot screen (AID 869;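 active = inhibition over a set limit, the all-compound mean plus 3 SD, in both replicate runs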;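 also: 0% = DMSO wells with no growth and 100% = 10 µM 1-NA-PP1 with full growth; RAM network block rescues cells from 5-FOA so hits raise OD615 growth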); conditions: S. cerevisiae dse1pr::URA3 5-FOA growth, OD615, 2 d; at 10 µM; hits give high values; strain carries analog-sensitive mutant Cbk1 kinase
[7] = RAM signaling pathway blockade in yeast – S. cerevisiae, Pdr1DBD-CYC8 efflux-inhibited sensitized strain, primary screen (AID 1298;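 active = RAM network inhibition above 8.4% in each of two replicates, 3 SD over the compound average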;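 also: 0% = DMSO untreated cells without growth and 100% = 10 µM 1-NA-PP1 full growth; higher means more yeast growth rescued from 5-FOA killing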); conditions: S. cerevisiae cbk1-as DSE1-URA3 strain, 5-FOA growth OD615, 2 d; at 50 µM; hits give high values

Cc1ccc(-c2nnc3n2N=C(c2ccc(Br)cc2)CS3)cc1
inactive: growth inhibition [1] 1.27% | growth inhibition [2] 15.8% | viability increase [3] -2.58% | viability [4] 102% | viability [5] 90.5% | inhibition [6] 2.41% | RAM network inhibition [7] 4.62%

CC(C)N(Cc1nc(-c2ccc(Cl)cc2)no1)C(=O)CCCN1C(=O)c2ccccc2C1=O
inactive: growth inhibition [1] -14.4% | growth inhibition [2] -15.6% | viability increase [3] 5.41% | viability [4] 104% | viability [5] 91.6% | inhibition [6] 1.4% | RAM network inhibition [7] 6.24%

Cc1cc(C)cc(-n2cc3c(=O)n(C)c(=O)n(C)c3c2)c1
inactive: growth inhibition [1] -6.43% | growth inhibition [2] -0.345% | viability increase [3] -1.71% | viability [4] 102% | viability [5] 103% | inhibition [6] 0.155% | RAM network inhibition [7] 2.55%

O=C(C1=C(O)C(=O)N(CCN2CCOCC2)C1c1ccncc1)c1ccco1 (stereo not given)
inactive: growth inhibition [1] -15.4% | growth inhibition [2] 2.89% | viability increase [3] -3.57% | viability [4] 98.3% | viability [5] 93.2% | inhibition [6] 2.35% | RAM network inhibition [7] 2.42%

O=S(=O)(CCc1ccccc1)N1CCOCC1
inactive: growth inhibition [1] 1.85% | growth inhibition [2] -1.08% | viability increase [3] -1.35% | viability [4] 106% | viability [5] 103% | inhibition [6] 0.8% | RAM network inhibition [7] 2.83%

COC(=O)c1ccccc1NS(=O)(=O)c1cn(C)c(=O)n(C)c1=O
inactive: growth inhibition [1] -1.82% | growth inhibition [2] -6.46% | viability increase [3] -1.59% | viability [4] 101% | viability [5] 92.6% | inhibition [6] 0.585% | RAM network inhibition [7] 1.2%

COC(=O)C(C)Sc1nnc(Cc2cc(=O)[nH]c(=O)[nH]2)n1-c1cccc(OC)c1 (stereo not given)
inactive: growth inhibition [1] -7.95% | growth inhibition [2] -0.1% | viability increase [3] 0.21% | viability [4] 104% | viability [5] 108% | inhibition [6] 2.8% | RAM network inhibition [7] 3%

CC(=O)c1cccc(NC(=O)C2CCCN2S(=O)(=O)c2cccc3cccnc23)c1 (stereo not given)
inactive: growth inhibition [1] -1.04% | growth inhibition [2] 3.5% | viability increase [3] -5.23% | viability [4] 74.4% | viability [5] 82.7% | inhibition [6] 1.09% | RAM network inhibition [7] 6.23%

COc1ccc(CNC(=O)C2CCN(S(=O)(=O)c3cccc4cccnc34)CC2)cc1
inactive: growth inhibition [1] -9.14% | growth inhibition [2] 3.15% | viability increase [3] 0.11% | viability [4] 99.9% | viability [5] 92.2% | inhibition [6] 2.6% | RAM network inhibition [7] 2.66%

Cn1c(Cn2c(=O)sc3ccccc32)nnc1SCc1cccc(F)c1
inactive: growth inhibition [1] -7.92% | growth inhibition [2] 2.12% | viability increase [3] -0.5% | viability [4] 71.1% | viability [5] 69.7% | inhibition [6] 3.43% | RAM network inhibition [7] 7.87%

COc1ccc(C2N(c3cc(Cl)ccc3OC)C(=O)C3CCCN32)cc1OC (stereo not given)
inactive: growth inhibition [1] -8.95% | growth inhibition [2] -8.17% | viability increase [3] -1.86% | viability [4] 106% | viability [5] 95.9% | inhibition [6] 1.02% | RAM network inhibition [7] 7.33%

COc1ccc(-c2nc(CS(=O)CC(=O)N3CCc4ccccc4C3)c(C)o2)cc1 (stereo not given)
inactive: growth inhibition [1] 2.66% | growth inhibition [2] 32.7% | viability increase [3] -2.66% | viability [4] 85.6% | viability [5] 88.8% | inhibition [6] 1.13% | RAM network inhibition [7] 3.48%

CCOc1ccc(/C(=N\O)C(C)NO)cc1 (stereo not given)
inactive: growth inhibition [1] -16.4% | growth inhibition [2] -10.4% | viability increase [3] 1.06% | viability [4] 87.9% | viability [5] 97.1% | inhibition [6] 0.925% | RAM network inhibition [7] 3.88%

CCC(=O)Nc1c(C)cc(C)cc1Cl
inactive: growth inhibition [1] -12.5% | growth inhibition [2] -10.9% | viability increase [3] -0.97% | viability [4] 92.7% | viability [5] 96.4% | inhibition [6] 1.44% | RAM network inhibition [7] 0.83%

COc1cc(SC)ccc1C(=O)Nc1ccc2c(c1)OCCO2
inactive: growth inhibition [1] -7.61% | growth inhibition [2] -4.97% | viability increase [3] -0.82% | viability [4] 67.1% | viability [5] 65.8% | inhibition [6] 1.18% | RAM network inhibition [7] -0.97%

Brc1ccc2c(c1)c1nc3ccccc3nc1n2CCN1CCOCC1
inactive: growth inhibition [1] -11% | growth inhibition [2] -0.14% | viability increase [3] -5.95% | viability [4] 56% | viability [5] 59.4% | inhibition [6] 4.42% | RAM network inhibition [7] 5.58%

CC1NC(=O)NC1CCCCC(=O)O (stereo not given)
inactive: growth inhibition [1] -6.38% | growth inhibition [2] 2.25% | viability increase [3] 1.3% | viability [4] 109% | viability [5] 104% | inhibition [6] 3.06% | RAM network inhibition [7] 2.65%

O=C(c1ccccc1C(=O)N1CCN(c2ccccc2F)CC1)N1CCN(c2ccccc2F)CC1
inactive: growth inhibition [1] -6.81% | growth inhibition [2] -15.5% | viability increase [3] -0.42% | viability [4] 61.6% | viability [5] 68.2% | inhibition [6] 1.44% | RAM network inhibition [7] 11.2%

Cc1cccc(NC(=O)CN(C)S(=O)(=O)c2cccc3cccnc23)c1
inactive: growth inhibition [1] 2.15% | growth inhibition [2] -0.265% | viability increase [3] 1.15% | viability [4] 96.5% | viability [5] 96.1% | inhibition [6] 0.01% | RAM network inhibition [7] -0.41%

CC1CCCN(c2nc3c(c(=O)[nH]c(=O)n3C)n2CCSc2nc3ccccc3o2)C1 (stereo not given)
inactive: growth inhibition [1] -1.52% | growth inhibition [2] -1.66% | viability increase [3] -3.56% | viability [4] 98% | viability [5] 98.5% | inhibition [6] 0.55% | RAM network inhibition [7] 7.08%

CCCCN(C)CCC(=O)Nc1ccc(OC)cc1OC
inactive: growth inhibition [1] -0.81% | growth inhibition [2] -1.21% | viability increase [3] -3.73% | viability [4] 88.5% | viability [5] 86.4% | inhibition [6] 2.29% | RAM network inhibition [7] -1.48%

O=C(Cn1cc2c(n1)CCCC2)NCCCN1CCN(Cc2ccccc2)CC1
inactive: growth inhibition [1] -1.54% | growth inhibition [2] -1.17% | viability increase [3] -2.71% | viability [4] 91.5% | viability [5] 93.2% | inhibition [6] 0.61% | RAM network inhibition [7] -0.1%

Cn1c(=O)[nH]c(=O)c2c1nc(SCCN1CCOCC1)n2CCCc1ccccc1
inactive: growth inhibition [1] -6.32% | growth inhibition [2] -14.4% | viability increase [3] -3.69% | viability [4] 96.8% | viability [5] 85.5% | inhibition [6] 0.63% | RAM network inhibition [7] 4.46%

CCN1C(=O)c2ccccc2Sc2ccc(C(=O)NCCN3CCOCC3)cc21
inactive: growth inhibition [1] -6.92% | growth inhibition [2] -7.4% | viability increase [3] -0.43% | viability [4] 110% | viability [5] 101% | inhibition [6] -0.985% | RAM network inhibition [7] 2.02%

CN1CCN(S(=O)(=O)c2ccc(NC(=O)c3cccc(S(=O)(=O)N4CCCC4)c3)cc2)CC1
inactive: growth inhibition [1] -5.16% | growth inhibition [2] -5.09% | viability increase [3] -3.98% | viability [4] 89.2% | viability [5] 97.2% | inhibition [6] 2% | RAM network inhibition [7] 9.3%

Reference: PubChem BioAssay
